Assays:
T-ALL cell lines = type: cell-based, human; details: read-out: IC50 values, 72 hours of culture
Method in brief: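 Human T-ALL cell lines (CEM, Jurkat, MOLT4, Loucy, PEER) were cultured with a range of test compound concentrations for 72 hours. IC50 was calculated from the dose-response curves. Values are means ± S.D. of three independent experiments, compared by one-way ANOVA with Tukey's multiple comparison test.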

Jurkat cells = test: Systemic T-ALL, tail-vein injection of luciferase-expressing Jurkat cells; type: in vivo, NOD/SCID mice; details: S2157 50 mg/kg, OG-L002 12.5 mg/kg (its MTD), twice a week for 3 weeks
[1] = for changes in complete blood count, liver and kidney functions, histopathological examination of some organs: NOD/SCID mice treated with up to 150 mg/kg
[2] = system: CD34-positive normal hematopoietic progenitor cells; test: Viability of CD34-positive normal bone marrow progenitor cells; type: cell-based; details: 72 hours, with stem cell factor and thrombopoietin
Method in brief: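 Purchased CD34-positive normal bone marrow progenitor cells were cultured with stem cell factor and thrombopoietin, without or with various concentrations of test compound, for 72 hours. Jurkat cells were treated in parallel as a control. Viability was measured by MTT reduction as a percentage of untreated controls. Values are mean ± S.D. of three independent experiments, compared by one-way ANOVA with Bonferroni post-hoc test.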

[3] = system: mitogen-activated normal T-lymphocytes; test: Viability of mitogen-activated normal T-lymphocytes; type: cell-based
[4] = Pharmacokinetic study, plasma and brain concentrations by LC-MS/MS; type: in vivo, NOD/SCID mice; details: for Brain/Plasma ratio / AUC / Brain concentration at 0.5 h / Plasma concentration at 0.5 h / T1/2 / nAUC (dose-normalized AUC): NOD.CB17-PrkdcSCID/J mice, single intraperitoneal injection, 50 mg/kg, n = 3; for Brain/Plasma ratio: 0.5 h
T-ALL cells = test: Subcutaneous T-ALL xenograft; type: in vivo, NOD/SCID mice; details: for side effects / size of subcutaneous tumors: intraperitoneal injection at 50 mg/kg, 3 times a week
MOLT4 cells [5] = type: in vivo, NOD/SCID mice; details: for effect on CNS leukemia: murine xenotransplant model, histopathological examination / imaging
MOLT4 cells [6] = test: Isobologram / combination index analysis with anti-leukemic drugs; type: cell-based, human; details: 72 hours
Method in brief: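 MOLT4 cells exposed to each of several anti-leukemia drugs, without or with the test compound, for 72 h to generate dose-response curves for each combination. Combination index calculated by the Chou–Talalay method; CI <1.0 taken as synergism. Mean ± S.D. from three independent experiments.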

primary T-ALL cells = test: Combination with anti-leukemic drugs in primary T-ALL cells; type: cell-based, human
[7] = system: ZEB2-positive ETP-ALL cell lines such as Loucy and PEER; test: Efficacy in relation to ZEB2 expression in T-ALL and ETP-ALL cell lines; type: cell-based, human
[8] = system: murine genetically engineered T-ALL and human T-ALL cell lines such as MOLT4, Jurkat, HPB-ALL and KARPAS45; details: cited from earlier work
T-ALL = details: read-out: IC50 values; cited from earlier work
[9] = single intraperitoneal injection at 50 mg/kg, NOD/SCID and ICR mice

Compound	IC50 (T-ALL cell lines) [µM]	anti-leukemic activity in Jurkat-transplanted mice (Jurkat cells)	viability of CD34-positive normal hematopoietic progenitor cells [2]	viability of mitogen-activated normal T-lymphocytes [3]	Brain/Plasma ratio [4]	AUC [4] [µM·h]	Brain concentration at 0.5 h [4] [µmol/kg]	Plasma concentration at 0.5 h [4] [µM]	T1/2 [4] [h]	nAUC (dose-normalized AUC) [4] [µM·h]	side effects (T-ALL cells)	size of subcutaneous tumors (T-ALL cells)	effect on CNS leukemia (MOLT4 cells [5])	combined effect with L-asparaginase (MOLT4 cells [6])	combined effect with dexamethasone (MOLT4 cells [6])	efficacy in ZEB2-positive ETP-ALL cell lines [7]	changes in complete blood count, liver and kidney functions, histopathological examination of some organs [1]	further results
N[C@H]1C[C@@H]1c1ccc(-c2cccc(O)c2)cc1 [OG-L002, reference compound]	≥ 20	failed to show anti-leukemic activity																maximum tolerated dose (MTD) ([1]; NOD/SCID mice, intraperitoneal injection): 12.5 mg/kg; dose after which recipients died immediately ([1]; NOD/SCID mice, intraperitoneal injection, unknown causes): ≥ 25 mg/kg
CN1CCN(C(=O)CN[C@@H]2C[C@H]2c2cc(F)cc(F)c2OCc2ccccc2)CC1.Cl [S2157]		therapeutic benefit of S2157 including the eradication of CNS disease	did not affect the viability	modestly inhibited	13.0 ± 6.26	5.75 ± 3.67	64.0 ± 3.46	5.71 ± 2.47	0.88 ± 0.04	0.11 ± 0.07	negligible side effects, such as moderate leukocytosis and thrombocytopenia without bleeding tendency	less than 20 % of that in the untreated control	CNS leukemia nearly disappeared	synergistic	synergistic	relatively ineffective	no obvious changes were observed	brain/plasma concentration ratio relative to S2116 [4, 9]: > 75 fold; maximal brain concentration relative to S2116 [4, 9]: approximately 50 fold; hazard ratio against untreated mice, single agent (MOLT4 cells [5]; 50 mg/kg ip twice a week, log-rank test, P = 0.0246): 0.2371; hazard ratio against untreated control, combination with dexamethasone (MOLT4 cells [5]; S2157 50 mg/kg ip twice a week plus dexamethasone 10 mg/kg ip 5 times a week): 0.1787; neurotoxicity (MOLT4 cells [5]; murine xenografts): without detectable neurotoxicity; growth of MOLT4 cells (bioluminescence) (MOLT4 cells [5]; twice-per-week injection at either 30 mg/kg or 50 mg/kg): almost completely suppressed the growth of MOLT4 cells in most but not all mice; combined effect with 4-hydroxycyclophosphamide (4-OHCY) (MOLT4 cells [6]): additive; combined effect with bortezomib (MOLT4 cells [6]): additive; combined effect with L-asparaginase (primary T-ALL cells): synergy; combined effect with dexamethasone (primary T-ALL cells): synergy
O=C(O)c1ccc(CN2CCC(CN[C@@H]3C[C@H]3c3ccccc3)CC2)cc1 [GSK2879552]																		pro-apoptotic activity [8]: failed to show pro-apoptotic activity
Cl.N[C@H]1CCN(C(=O)CN[C@@H]2C[C@H]2c2cc(F)cc(F)c2OCc2ccccc2)C1 [S2116]			did not affect the viability	modestly inhibited	0.17 ± 0.03	41.78 ± 8.66	1.35 ± 0.39	8.17 ± 2.80	10.88 ± 2.97	0.84 ± 0.17	negligible side effects, such as moderate leukocytosis and thrombocytopenia without bleeding tendency	less than 20 % of that in the untreated control	failed to eradicate CNS disease	synergistic	additive	relatively ineffective	no obvious changes were observed	overall survival of MOLT4-inoculated mice (T-ALL cells; MOLT4-inoculated NOD/SCID mice): significantly prolonged; combined effect with cytosine arabinoside (MOLT4 cells [6]): additive
Cn1cc(C(=O)Nc2ccc([C@@H]3C[C@H]3NCC3CC3)cc2)cn1 [T-3775440]																		IC50 (T-ALL): > 10 µM
N[C@@H]1C[C@H]1c1cc(F)cc(F)c1OCc1ccccc1 [S2101]	≥ 20																	

Source: PMC6397674 (Clinical cancer research : an official journal of the …, 2018)
